In article PMC10270725 (Journal of medicinal chemistry, 2023):

What was measured:
[1] = system: TEAD transcription (pan-TEAD response element luciferase reporter) in NCI-H226 cells; assay: TEAD gene reporter; type: cell-based
How it was run: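 NCI-H226 cells (RPMI1640, 10% FBS, 1% penicillin/streptomycin) were transduced with TEAD luciferase reporter lentivirus plus 8 μg/mL polybrene and puromycin-selected from day 3. Reporter cells were seeded at 1000 cells/well in 384-well plates and dosed with test compound for 3 days. One-Glo luciferase signal was normalized to CellTiter-Glo viability.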

[2] = target: His-TEAD3-YBD recombinant protein (Homo sapiens, UniProt Q99594); assay: TEAD3 TR-FRET biochemical assay; type: binding; conditions: fixed time point 5 h
His-TEAD3-YBD recombinant protein, sequence (Q99594 219-435 limits assumed): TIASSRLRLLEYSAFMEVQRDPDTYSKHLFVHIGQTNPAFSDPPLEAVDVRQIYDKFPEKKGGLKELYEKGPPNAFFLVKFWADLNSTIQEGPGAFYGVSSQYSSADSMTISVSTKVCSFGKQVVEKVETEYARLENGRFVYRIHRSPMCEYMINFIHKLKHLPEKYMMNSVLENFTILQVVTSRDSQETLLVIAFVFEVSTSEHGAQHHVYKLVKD
How it was run: (§1)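 100 nM His-TEAD-YBD was pretreated with test compound for 5 h. Then 800 nM FAM-labeled tracer built from a reversible pan-TEAD inhibitor was added, with anti-6His Tb cryptate antibody (50 ng/mL final). TR-FRET was read at 490/520 nm. IC50 is mean ± SEM of two experiments, each with three biological replicates.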

[3] = target: His-TEAD4-YBD recombinant protein (Homo sapiens, UniProt Q15561); assay: TEAD4 TR-FRET biochemical assay; type: binding; conditions: fixed time point 5 h
His-TEAD4-YBD recombinant protein, sequence (Q15561 217-434 limits assumed): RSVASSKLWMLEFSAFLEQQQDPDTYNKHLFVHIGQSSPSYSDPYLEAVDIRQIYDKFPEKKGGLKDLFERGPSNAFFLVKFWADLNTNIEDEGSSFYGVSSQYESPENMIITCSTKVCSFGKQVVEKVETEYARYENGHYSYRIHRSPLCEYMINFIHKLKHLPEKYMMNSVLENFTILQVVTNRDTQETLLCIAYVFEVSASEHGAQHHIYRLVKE
How it was run: as §1

[4] = target: His-TEAD1-YBD recombinant protein (Homo sapiens, UniProt P28347); assay: TEAD1 TR-FRET biochemical assay; type: binding; conditions: fixed time point 5 h
His-TEAD1-YBD recombinant protein, sequence (P28347 209-424): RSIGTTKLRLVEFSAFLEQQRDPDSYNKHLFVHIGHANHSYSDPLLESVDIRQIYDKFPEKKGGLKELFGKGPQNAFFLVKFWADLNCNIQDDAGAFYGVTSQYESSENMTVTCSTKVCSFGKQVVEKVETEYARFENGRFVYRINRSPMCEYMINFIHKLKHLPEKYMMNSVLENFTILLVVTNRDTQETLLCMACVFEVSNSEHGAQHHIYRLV
How it was run: as §1

[5] = target: His-TEAD2-YBD recombinant protein (Homo sapiens, UniProt Q15562); assay: TEAD2 TR-FRET biochemical assay; type: binding; conditions: fixed time point 5 h
His-TEAD2-YBD recombinant protein, sequence (Q15562 217-447 limits assumed): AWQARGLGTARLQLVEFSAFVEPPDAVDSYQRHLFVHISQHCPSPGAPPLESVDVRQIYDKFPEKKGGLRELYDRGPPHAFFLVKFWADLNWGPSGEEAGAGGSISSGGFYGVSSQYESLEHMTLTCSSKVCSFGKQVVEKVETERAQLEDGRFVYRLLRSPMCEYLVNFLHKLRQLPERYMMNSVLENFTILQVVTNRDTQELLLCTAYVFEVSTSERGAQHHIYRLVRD
How it was run: as §1

[6] = target: recombinant TEAD1-YBD protein (Homo sapiens, UniProt P28347); assay: Intact mass spectrometry analysis of covalent labeling; type: binding; conditions: 10-fold molar excess of compound, 1 h at rt
recombinant TEAD1-YBD protein, sequence (P28347 209-424): as the sequence (P28347 209-424) above
How it was run: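 TEAD1-YBD (residues 209−424, N-terminal 6×His) was expressed in Rosetta(DE3) pLysS and purified on cobalt resin, then by gel filtration. Protein was incubated with DMSO or test compound for 1 h at rt. It was desalted 4 min in 0.2 M acetic acid on a POROS 50R2 column and eluted with a 1-min 0–100% acetonitrile gradient in 0.2 M acetic acid. Analysis was electrospray (4.5 kV) ion-trap MS.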

[7] = system: NF2-sufficient NCI-H28 mesothelioma cells; assay: Proliferation assay in NCI-H28 cells; type: cell-based

Row | Molecule | TEAD3 TR-FRET IC50 [2] | TEAD4 TR-FRET IC50 [3] | TEAD1 TR-FRET IC50 [4] | TEAD2 TR-FRET IC50 [5] | effect on proliferation of NCI-H28 cells [7] | also measured
1 | 1-(trans-4-(5-Fluoropyrimidin-2-ylamino)-3-(4-(trifluoromethyl)-benzyloxy)piperidin-1-yl)prop-2-en-1-one [Compound 16] | – | – | – | – | – | IC50 ([1]; read-out: IC50 in the reporter gene assay (TEAD transcription), NCI-H226 reporter cells, 3 day treatment, mean ± SEM): 0.171 ± 0.088 µM
2 | C=CC(=O)N1C[C@@H](n2cc(-c3cccnc3)nn2)[C@H](OCc2ccc(C(F)(F)F)cc2)C1 (relative stereo) [Compound 1, 1-(trans-3-(4-(Pyridin-3-yl)-1H-1,2,3-triazol-1-yl)-4-((4-(trifluoromethyl)benzyl)oxy)pyrrolidin-1-yl)prop-2-en-1-one] | low nanomolar | low nanomolar | low nanomolar | low nanomolar | – | EC50 ([1]; Homo sapiens, NCI-H226, 72 h, read-out: EC50 in the TEAD reporter assay): 0.106 ± 0.03 µM
3 | C=C(F)C(=O)N1C[C@@H](Nc2ncccn2)[C@H](OCc2ccc(C(F)(F)F)cc2)C1 [Compound 22, 2-Fluoro-1-((3R,4R)-3-(pyrimidin-2-ylamino)-4-((4-(trifluoromethyl)benzyl)oxy)pyrrolidin-1-yl)prop-2-en-1-one] | – | – | – | – | limited effect | covalent complex formation with TEAD1-YBD (intact mass shift) [6]: mass shift consistent with compound 22
4 | C=CC(=O)N1C[C@@H](Nc2ncccn2)[C@H](OCc2ccc(C(F)(F)F)cc2)C1 (relative stereo) [Compound 14, 1-(trans-3-(Pyrimidin-2-ylamino)-4-((4-(trifluoromethyl)benzyl)-oxy)pyrrolidin-1-yl)prop-2-en-1-one] | – | – | – | – | limited effect | –
5 | CN(C)C/C=C/C(=O)N1C[C@@H](n2cc(-c3cccnc3)nn2)[C@H](OCc2ccc(C(F)(F)F)cc2)C1 [Compound 19, (E)-4-(Dimethylamino)-1-((3R,4R)-3-(4-(pyridin-3-yl)-1H-1,2,3-triazol-1-yl)-4-(4-(trifluoromethyl)benzyloxy)pyrrolidin-1-yl)but-2-en-1-one] | inactive | inactive | inactive | inactive | – | IC50 in the reporter gene assay (TEAD transcription) ([1]; NCI-H226 reporter cells, 3 day treatment, mean ± SEM): did not inhibit
